CSC inhib – blocks cancer stem cells. cancer stem cell-like cells viability, luminescence. inhibition, % at 7.5 µM. hit rate 1.1% among 300,000. AID 2717; in the data active = inhibition above about 75%; inconclusive = no clear call, values can overlap the other calls; tested in HMLE shEcad cells
T cruzi repl – T. cruzi replication inhibition. inhibition, % (concentration not given with the values). hit rate 1.4% among 300,000. T. cruzi beta-gal in NIH3T3, luminescence, 90 h;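 active = mean inhibition across valid replicates above about 55%, limit read from the data; inconclusive = mean below that limit but half or more replicates reach it; inactive = mean below it, under half of replicates reach it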;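 also: signal also drops with host cell toxicity which is not excluded here; higher percent means less beta-gal luminescence so fewer parasites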
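System – NIH/3T3 host cells with β-galactosidase reporter T. cruzi · Doses – single 50 nL compound addition per well in DMSO · Reagent – 5000 T. cruzi trypomastigotes/well · Medium – Low-serum DMEM with 2% FBS · Timing – ≥90 h infection period, 3 h prior cell attachment · Evaluation – parasite load inhibition, % · Technique – GalScreen luminescence, 60 min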
UPR CHOP act – activators of apoptotic arm of unfolded protein response (CHOP) | hit rate 0.34% among 330,000 | CHO-CHOP luciferase reporter, UPR activation, luminescence; percent of tunicamycin response over DMSO baseline | activation, % at 10 µM | AID 449763;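 active = at 10 µM dose, activation of 40% or more, normalized to positive control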
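Evaluation: % reporter activation, DMSO baseline versus tunicamycin full activation; System: CHO-CHOP luciferase reporter cell line; Input: 500 cells/well; Incubation: 6 h compound treatment, 37 °C; Measured by: Steady-Glo luciferase luminescence; Dosing: one dose, 10 µM in 0.5% DMSO; Buffer or medium: F12 medium, 10% FBS; Benchmarks: positive tunicamycin 10 µg/mL, negative DMSO alone.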
Mdm2-MdmX inh – inhibitors of human Mdm2/MdmX interaction; SaOS-2 split-luciferase Mdm2/MdmX complementation, luminescence; O15151+Q00987; inhibition, % at 8 µM; hit rate 3% among 330,000; AID 485346;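 active = inhibition of at least 50% at 8 µM in the primary screen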
Target sequence (O15151 whole entry, looked up): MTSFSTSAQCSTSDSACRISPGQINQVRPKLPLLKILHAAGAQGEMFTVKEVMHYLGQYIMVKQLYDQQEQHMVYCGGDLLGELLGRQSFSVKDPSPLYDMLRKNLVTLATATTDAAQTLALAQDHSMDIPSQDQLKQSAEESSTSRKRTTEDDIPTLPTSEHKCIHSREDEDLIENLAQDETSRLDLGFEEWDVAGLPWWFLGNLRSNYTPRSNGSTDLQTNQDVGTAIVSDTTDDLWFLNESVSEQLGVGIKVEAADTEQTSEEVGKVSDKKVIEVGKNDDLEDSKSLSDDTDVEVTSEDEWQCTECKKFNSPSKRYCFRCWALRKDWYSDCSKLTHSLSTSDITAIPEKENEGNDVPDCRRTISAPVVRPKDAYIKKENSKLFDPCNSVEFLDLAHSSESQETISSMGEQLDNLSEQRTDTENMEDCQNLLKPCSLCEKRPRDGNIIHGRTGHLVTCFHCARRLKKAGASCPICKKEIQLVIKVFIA
Target sequence (Q00987 whole entry, looked up): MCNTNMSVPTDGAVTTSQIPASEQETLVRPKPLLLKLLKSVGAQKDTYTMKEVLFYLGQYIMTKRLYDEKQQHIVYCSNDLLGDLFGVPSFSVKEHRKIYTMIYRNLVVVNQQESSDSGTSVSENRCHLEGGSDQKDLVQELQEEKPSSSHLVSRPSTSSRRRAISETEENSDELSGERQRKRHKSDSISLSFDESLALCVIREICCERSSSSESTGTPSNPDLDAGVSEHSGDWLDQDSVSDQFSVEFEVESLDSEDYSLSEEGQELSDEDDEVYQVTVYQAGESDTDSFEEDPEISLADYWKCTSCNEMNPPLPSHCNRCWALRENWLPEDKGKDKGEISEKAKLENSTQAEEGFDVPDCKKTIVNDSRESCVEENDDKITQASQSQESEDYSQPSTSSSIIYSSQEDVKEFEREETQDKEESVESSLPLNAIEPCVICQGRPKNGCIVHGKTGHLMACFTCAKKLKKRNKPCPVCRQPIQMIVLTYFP
XBP1 UPR activ – adaptive UPR (XBP1) activation; AID 463104; activation, % at 20 µM; CHO-XBP1 luciferase reporter, IRE1-XBP1 UPR activation, luminescence; percent of tunicamycin response, DMSO as zero; hit rate 0.33% among 330,000;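 active = versus positive control, 20 µM dose yields 30% or more activation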
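Material: CHO-XBP1 cells stably carrying IRE1-XBP1-driven luciferase reporter / Amount: 1000 cells per well / Compound: 20 µM, 1% DMSO / Times: 6 h treatment, 37 °C / Detection: luciferase luminescence / Measure: % activation of reporter signal versus tunicamycin and DMSO controls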
Beta cell apopt – beta cell apoptosis inhibition. INS-1E cytokine-induced death, ATP luminescence, 48 h; percent of positive-control rescue, neutral wells zero. protection from apoptosis, % (no concentration beside the values). hit rate 0.8% among 300,000;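 active = Every replicate reaches about 75%, or at least half do and their mean reaches it too, limit read from the data; inconclusive = At least half of replicates reach the limit but their mean does not; inactive = Under half of replicates reach the limit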;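 also: higher means more ATP so stronger rescue from cytokine killing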
Mdm2 MdmX conf – human Mdm2/MdmX binding inhibition, confirmed | shares compounds with Mdm2-MdmX inh | luminescent assay | inhibition, % at 8 µM | hit rate 55% among 10,000; in the data active = inhibition above about 40%
FLuc counter – inhibits full-length luciferase, flagging false Mdm2/MdmX hits. shares compounds with Mdm2-MdmX inh. SaOS-2 full-length luciferase counterscreen, luminescence. inhibition, % at 8 µM. hit rate 77% among 6,200. AID 504607;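 active = mean inhibition at 8 µM reaching about 37%, which flags the compound as non-specific, limit read from the data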;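 also: p53-null SaOS-2 cells with luciferase driven by a doxycycline-inducible promoter; compound on cells about two nights before reading with doxycycline added after day one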
Large screens that a line does not name were inactive (follow-up assays come after a bar, where shown). A selection: hits, their analogues and other compounds. The true share with any hit is near 5%.

CCCCCCCCNC(C)C(O)c1ccc(SC(C)C)cc1 (stereo not drawn)	CSC inhib 102, T cruzi repl inconclusive, Mdm2-MdmX inh 95, Beta cell apopt 117 | Mdm2 MdmX conf inactive
Cn1c(=O)c(/C(N)=N/OC(=O)c2ccccc2)cn(-c2ccccc2)c1=O	Mdm2-MdmX inh 58 | Mdm2 MdmX conf inactive
CC1=C(C(=O)N2CCCCC2)C2(CCC(C)CC2)OC1=O (stereo not drawn)	none
CCOc1ccc(-c2csc(/C(C#N)=C\c3ccc(O)c([N+](=O)[O-])c3)n2)cc1	CSC inhib 108.3, Mdm2-MdmX inh 96.4 | Mdm2 MdmX conf 82.9 | FLuc counter 51.5
CCCCCc1cc(=O)oc2c(C(CCN(CC)CC)c3ccc(OC)cc3)c(OC)cc(OC)c12 (stereo not drawn)	Mdm2-MdmX inh 100, Beta cell apopt 98 | Mdm2 MdmX conf inactive | FLuc counter 51
CCCCN(C)CCCNC(=O)c1cn(C)c2ccc(S(=O)(=O)N(C)C3CCCCC3)cc2c1=O	none
Cc1ccc(C)c(NC(=O)CS(=O)(=O)c2cn(C)c3ccccc23)c1	none (no result: CSC inhib, Beta cell apopt)
Cc1ccc(C(=O)N2CCCCC2)cc1NC1=C(Cl)C(=O)N(Cc2ccccc2)C1=O	Mdm2-MdmX inh 56.4 (no result: CSC inhib, T cruzi repl, Beta cell apopt) | Mdm2 MdmX conf 49.9 | FLuc counter 64.0
Cn1cnnc1SCC(=O)NC1CCCN(Cc2ccc(Cl)cc2)C1 (stereo not drawn)	none
CC(C)(C)N1C(=O)Cc2c1nc(N)c1c(N)nc(N3CCCCC3CO)c(C#N)c21 (stereo not drawn)	Mdm2-MdmX inh 68 | Mdm2 MdmX conf inactive
COc1ccc(C(=O)N2CCCC(Nc3ccc(F)cc3)C2)c(OC)c1 (stereo not drawn)	none (no result: Beta cell apopt)
CCOC(=O)C1=CN(Cc2cccc(F)c2)S(=O)(=O)NC1c1ccccc1 (stereo not drawn)	none (no result: CSC inhib, T cruzi repl, Beta cell apopt)
ClCc1nc2ccccc2c2ccccc12	Mdm2-MdmX inh 52 | Mdm2 MdmX conf inactive
COC(=O)[C@]1(C)N[C@H](c2ccc(-c3ccc(Cl)c(Cl)c3)c(OC)c2)[C@@H]2C(=O)N(C)C(=O)[C@@H]21	Mdm2-MdmX inh 65 | Mdm2 MdmX conf 40 | FLuc counter 49
CCc1ccc(OCC(=O)N2CC(C(N)=O)Oc3ccccc32)cc1 (stereo not drawn)	none (no result: Beta cell apopt)
Cc1cc(C(=O)OCC(=O)Nc2ccc(F)cc2[N+](=O)[O-])c2ccccc2n1	Mdm2-MdmX inh 52.0 | Mdm2 MdmX conf 50.6 | FLuc counter 100.2
COc1cc(OC)c2cc(C(=O)N/N=C/c3ccccc3O)[nH]c2c1	Mdm2-MdmX inh 73, Beta cell apopt 85 | Mdm2 MdmX conf 68 | FLuc counter 38
O=C(C#Cc1ccccc1)c1ccco1	Mdm2-MdmX inh 97.9, Beta cell apopt 99.8 | Mdm2 MdmX conf 67.5 | FLuc counter 51.5
O=C(c1ccc2c(=O)n3c(nc2c1)CCCCC3)N1CCN(C(c2ccccc2)c2ccccc2)CC1	Mdm2-MdmX inh 63.1 | Mdm2 MdmX conf inactive
CCOC(=O)c1ccc(NC(=O)Nc2cc(C)cc(C)n2)cc1	Mdm2-MdmX inh 50.3 | Mdm2 MdmX conf inactive
COc1cc2cc(CCOC(=O)c3ccc(C(F)(F)F)cc3)oc(=O)c2cc1OC	none (no result: T cruzi repl)
COc1ccc([C@H]2CC(=O)C=C(c3cc(Cl)ccc3C)C2)cc1	none (no result: T cruzi repl)
O=C(CC1SC(=Nc2cccc3ccccc23)N(Cc2ccccn2)C1=O)Nc1ccccc1Br (stereo not drawn)	none
CC(=O)Nc1sc(C)c(C)c1C(=O)OCC(=O)N(CC(C)C)c1c(N)n(Cc2ccccc2)c(=O)[nH]c1=O	CSC inhib 81.1, Mdm2-MdmX inh 100.2 | Mdm2 MdmX conf inactive
CC1CC(C)CN(Cc2nc(N)nc(Nc3ccc4ccccc4c3)n2)C1 (stereo not drawn)	Mdm2-MdmX inh 62 | Mdm2 MdmX conf 67 | FLuc counter 57
COc1ccc(N(CC(=O)Nc2ccc(C)cc2)S(=O)(=O)c2c(C)noc2C)cc1	none
NC(=O)c1cc2c(s1)-c1cc(Cl)ccc1SC2	none
CCOc1ccccc1N=Cc1c(O)n(C)c(=O)n(C)c1=O	none (no result: CSC inhib, Beta cell apopt)
CCc1nc(SCC(=O)Nc2ccccc2)c2c(=O)n(C)c(=O)n(C)c2n1	none
Cc1cccn2c(=O)c3cc(C(=O)NCCc4ccccc4)c(=N)n(Cc4ccco4)c3nc12	Mdm2-MdmX inh 100 | Mdm2 MdmX conf 92 | FLuc counter inactive
Cc1ccc(C2C3CN(C(C)C)CC=C3C(C#N)=C(N)C2(C#N)C#N)cc1 (stereo not drawn)	none
N#C/C(=C(/O)c1ccc([N+](=O)[O-])s1)c1nc2ccccc2[nH]1	T cruzi repl 55, Mdm2-MdmX inh 89 | Mdm2 MdmX conf 83 | FLuc counter 68
CC[C@@]1(c2ccccc2OC)ON(c2ccccc2C(F)(F)F)C1=O	Mdm2-MdmX inh 88.9 (no result: T cruzi repl) | Mdm2 MdmX conf 80.3 | FLuc counter 51.4
CCCCc1ccc(-c2csc(/C(C#N)=C\c3ccc(C)o3)n2)cc1	none
CCn1ncc(Cl)c1C(=O)Nc1cc(Cl)ccc1Cl	none (no result: CSC inhib)
CCc1ccc2oc(C(=O)N3CCN(c4ccccc4OC)CC3)cc(=O)c2c1	Mdm2-MdmX inh 59.6 | Mdm2 MdmX conf 49.5 | FLuc counter 40.4
Nc1nc(NCC(=O)O)nc(NC2CCCCC2)c1[N+](=O)[O-]	none
CCCCCc1cc(=O)oc2c(C(CCN3CCCC(C)C3)c3ccc(OC)cc3)c(OC)cc(OC)c12 (stereo not drawn)	CSC inhib 102, T cruzi repl 66, Mdm2-MdmX inh 86, Beta cell apopt 109 | Mdm2 MdmX conf 42 | FLuc counter 50
COc1ccc(NC(=O)COc2ccc(N(C)S(=O)(=O)c3ccc(Cl)cc3)cc2)cc1OC	none (no result: CSC inhib)
CCOC(=O)N1CCC(NC(=O)C2CCN(C(=O)c3cc4sccc4n3CC)CC2)CC1	none
COc1cc(C2C(C#N)=C(N)N(Nc3ccccc3)C3=C2C(=O)CC(C)(C)C3)ccc1OCc1ccccc1 (stereo not drawn)	none
c1cncc(-c2nc3ccccc3s2)c1	none
CNC(=O)c1c(O)c2cccc3c2n(c1=O)CC3	Mdm2-MdmX inh 75.4 | Mdm2 MdmX conf 54.5 | FLuc counter inactive
CCn1nnnc1NCc1cccn1C	none
COc1ccc(OC)c(NC(=O)c2cc3c(Cl)nc4ccccc4c3s2)c1	Mdm2-MdmX inh 53 | Mdm2 MdmX conf inactive

Screens from PubChem BioAssay.
